From ChEMBL document CHEMBL1759832, “Discovery of torezolid as a novel 5-hydroxymethyl-oxazolidinone antibacterial agent” (Eur J Med Chem, 2011)
Values after ≈ are worked out from the molar mass of the structure shown.

Legend:
[1] = system: Staphylococcus aureus; experiment: Antibacterial activity against methicillin-resistant Staphylococcus aureus by agar dilution method; type: functional
Method in brief: (§1)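 MIC by CLSI agar dilution on Mueller-Hinton agar for S. aureus (MSSA, MRSA) and Enterococcus faecium (VRE).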

[2] = system: Enterococcus; experiment: Antibacterial activity against vancomycin-resistant Enterococcus by agar dilution method; type: functional; method in brief: as §1
[3] = system: Staphylococcus aureus; experiment: Antibacterial activity against methicillin-susceptible Staphylococcus aureus by agar dilution method; type: functional; method in brief: as §1
[4] = system: Staphylococcus aureus; experiment: Antibacterial activity against methicillin-susceptible Staphylococcus aureus Smith infected po dosed ICR mouse assessed as protection against mouse mortality administered 1 hr after infection measured up to 7 days; type: functional
Method in brief: (§2)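 Male outbred ICR mice (4-week-old, 18-20 g) infected intraperitoneally with S. aureus Smith, 2.9 × 10⁷ CFU/mouse in 5% mucin. Compounds given orally or intravenously 1 h after infection, eight mice per group. Mortality followed for 7 days. ED50 taken as the dose protecting 50% of infected mice from death.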

[5] = system: Haemophilus influenzae; experiment: Antibacterial activity against Haemophilus influenzae by agar dilution method; type: functional
Method in brief: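 CLSI agar dilution; Haemophilus test medium used for H. influenzae; read-out MIC.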

[6] = AUC in ICR mouse at 10 mg/kg, iv by LC/MS/MS analysis; type: ADME, organism-based; parameters: dose 10 mg/kg, route intravenous; conditions: plasma
Method in brief: (§3)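 Single 10 mg/kg dose given orally by feeding tube or iv via tail vein to male ICR mice (4-week-old, 18-20 g). Plasma acidified with 1 N HCl, stored at -70 °C, analysed by LC/MS/MS. Parameters from mean plasma concentrations. For prodrug dosing, values are based on the active parent detected.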

[7] = Oral bioavailability in ICR mouse at 10 mg/kg by LC/MS/MS analysis; type: ADME, organism-based; conditions: in vivo; method in brief: as §3
[8] = Volume of distribution at steady state in ICR mouse at 10 mg/kg, iv by LC/MS/MS analysis; type: ADME, organism-based; parameters: dose 10 mg/kg, route intravenous; conditions: in vivo, read-out: Vdss; method in brief: as §3
[9] = Clearance in ICR mouse at 10 mg/kg, iv by LC/MS/MS analysis; type: ADME, organism-based; parameters: dose 10 mg/kg, route intravenous; conditions: in vivo; method in brief: as §3
[10] = Tmax in ICR mouse at 10 mg/kg, po by LC/MS/MS analysis; type: ADME, organism-based; parameters: dose 10 mg/kg, route oral; conditions: in vivo; method in brief: as §3
[11] = AUC in ICR mouse at 10 mg/kg, po by LC/MS/MS analysis; type: ADME, organism-based; parameters: dose 10 mg/kg, route oral; conditions: plasma; method in brief: as §3
[12] = Half life in ICR mouse at 10 mg/kg, po by LC/MS/MS analysis; type: ADME, organism-based; parameters: dose 10 mg/kg, route oral; conditions: in vivo; method in brief: as §3
[13] = Half life in ICR mouse at 10 mg/kg, iv by LC/MS/MS analysis; type: ADME, organism-based; parameters: dose 10 mg/kg, route intravenous; conditions: in vivo; method in brief: as §3
[14] = Cmax in ICR mouse at 10 mg/kg, po by LC/MS/MS analysis; type: ADME, organism-based; parameters: dose 10 mg/kg, route oral; conditions: in vivo; method in brief: as §3
[15] = Chemical stability of compound in distilled water assessed as compound remaining at 100 ug/ml after 8 hrs; type: physicochemical
[16] = Chemical stability of compound in distilled water assessed as compound remaining at pH 7 at 100 ug/ml after 8 hrs; type: physicochemical; conditions: buffer, pH 7, 8 h
[17] = Chemical stability of compound in distilled water assessed as compound remaining at pH 5 at 100 ug/ml after 8 hrs; type: physicochemical; conditions: buffer, pH 5, 8 h
[18] = Chemical stability of compound in distilled water assessed as compound remaining at pH 3 at 100 ug/ml after 8 hrs; type: physicochemical; conditions: buffer, pH 3, 8 h
[19] = Aqueous solubility of compound in distilled water; type: physicochemical
Method in brief: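 Water added stepwise with repeated vortexing until solution turned transparent; solubility = amount dissolved divided by total distilled water volume in the final clear solution; triplicate, averaged.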

[20] = system: Streptococcus pneumoniae; experiment: Antibacterial activity against penicillin-resistant Streptococcus pneumoniae by agar dilution method; type: functional
[21] = system: Staphylococcus aureus; experiment: Antibacterial activity against methicillin-resistant Staphylococcus aureus Smith infected po dosed ICR mouse assessed as protection against mouse mortality administered 1 hr after infection measured up to 7 days; type: functional; method in brief: as §2
[22] = system: Staphylococcus aureus; experiment: Antibacterial activity against methicillin-resistant Staphylococcus aureus Smith infected iv dosed ICR mouse assessed as protection against mouse mortality administered 1 hr after infection measured up to 7 days; type: functional; method in brief: as §2
[23] = system: Staphylococcus aureus; experiment: Antibacterial activity against methicillin-sensitive Staphylococcus aureus Smith infected iv dosed ICR mouse assessed as protection against mouse mortality administered 1 hr after infection measured up to 7 days; type: functional; method in brief: as §2
[24] = system: Staphylococcus aureus; experiment: Antibacterial activity against methicillin-sensitive Staphylococcus aureus Smith infected po dosed ICR mouse assessed as protection against mouse mortality administered 1 hr after infection measured up to 7 days; type: functional; method in brief: as §2

Structure (SMILES) | MIC [1] | MIC [2] | MIC [3] | ED50 [4] | MIC [5] | Stability [15] | Stability [16] | Stability [17] | Stability [18] | also measured
Cn1nnc(-c2ccc(-c3ccc(N4C[C@H](Cn5nccn5)OC4=O)cc3F)cn2)n1 | 16 µg/mL (≈ 38 µM) | 16 µg/mL (≈ 38 µM) | 16 µg/mL (≈ 38 µM) |  |  |  |  |  |  | 
Cn1nnc(-c2ccc(-c3ccc(N4C[C@H](CNC(=O)CO)OC4=O)cc3F)cn2)n1 | 1 µg/mL (≈ 2.34 µM) | 0.25 µg/mL (≈ 0.585 µM) | 1 µg/mL (≈ 2.34 µM) | > 30 mg/kg |  |  |  |  |  | 
COC[C@H]1CN(c2ccc(-c3ccc(-c4nnn(C)n4)nc3)c(F)c2)C(=O)O1 | 2 µg/mL (≈ 5.2 µM) | 2 µg/mL (≈ 5.2 µM) | 2 µg/mL (≈ 5.2 µM) |  |  |  |  |  |  | 
Cc1nnc(-c2ccc(-c3ccc(N4C[C@H](Cn5ccnn5)OC4=O)cc3F)cn2)o1 | 0.25 µg/mL (≈ 0.593 µM) | 0.125 µg/mL (≈ 0.297 µM) | 0.25 µg/mL (≈ 0.593 µM) | > 30 mg/kg | 2 µg/mL (≈ 4.75 µM) |  |  |  |  | 
Cn1nnc(-c2ccc(-c3ccc(N4C[C@H](CO)OC4=O)cc3F)cn2)n1 [TEDIZOLID] | 0.5 µg/mL (≈ 1.35 µM) | 0.125 µg/mL (≈ 0.338 µM) | 0.5 µg/mL (≈ 1.35 µM) | 8.8 mg/kg | 4 µg/mL (≈ 10.8 µM) |  |  |  |  | AUC [6]: 103000 ng·h/mL; bioavailability [7]: 48.5%; Vd [8]: 0.512 L/kg; clearance [9]: 1.61 mL/min/kg; Tmax [10]: 2 h; AUC [11]: 49800 ng·h/mL; half-life [12]: 3.12 h; half-life [13]: 3.49 h; Cmax [14]: 4620 ng/mL
Cn1nnc(-c2ccc(-c3ccc(N4C[C@H](CNC(=O)c5ccco5)OC4=O)cc3F)cn2)n1 | 1 µg/mL (≈ 2.16 µM) | 0.5 µg/mL (≈ 1.08 µM) | 1 µg/mL (≈ 2.16 µM) | > 30 mg/kg | 16 µg/mL (≈ 34.5 µM) |  |  |  |  | 
C[C@H](N)C(=O)OC[C@H]1CN(c2ccc(-c3ccc(-c4nnn(C)n4)nc3)c(F)c2)C(=O)O1.O=C(O)C(F)(F)F |  |  |  |  |  | 90.7% | 6.3% | 87.8% | 97% | solubility [19]: > 50 mg/mL
CC(=O)NC[C@H]1CN(c2ccc(-c3ccc(-c4nnnn4C)nc3)c(F)c2)C(=O)O1 | 0.78 µg/mL (≈ 1.9 µM) | 0.125 µg/mL (≈ 0.304 µM) | 0.78 µg/mL (≈ 1.9 µM) |  |  |  |  |  |  | MIC [20]: 0.39 µg/mL (≈ 0.948 µM)
CC(C)[C@H](N)C(=O)OC[C@H]1CN(c2ccc(-c3ccc(-c4nnn(C)n4)nc3)c(F)c2)C(=O)O1.O=C(O)C(F)(F)F |  |  |  |  |  | 99.4% | 51.2% | 97.3% | 99.9% | solubility [19]: 4.7 mg/mL
Cn1nnc(-c2ccc(-c3ccc(N4C[C@H](COC(=O)[C@@H]5CCCN5)OC4=O)cc3F)cn2)n1.O=C(O)C(F)(F)F |  |  |  |  |  | 76.4% | 0.2% | 65.2% | 81.9% | solubility [19]: < 1.6 mg/mL
CC(C)[C@H](N)C(=O)OC[C@H]1CN(c2ccc(-c3ccc(-c4nnn(C)n4)nc3)c(F)c2)C(=O)O1.Cl |  |  |  |  |  | 99.9% | 60.9% | 97.7% | 99.9% | 
Cn1nnc(-c2ccc(-c3ccc(N4C[C@H](CNC(=O)c5cccs5)OC4=O)cc3F)cn2)n1 | 0.5 µg/mL (≈ 1.04 µM) | 0.5 µg/mL (≈ 1.04 µM) | 0.5 µg/mL (≈ 1.04 µM) | > 30 mg/kg |  |  |  |  |  | 
CNC[C@H]1CN(c2ccc(-c3ccc(-c4nnn(C)n4)nc3)c(F)c2)C(=O)O1 | 4 µg/mL (≈ 10.4 µM) | 4 µg/mL (≈ 10.4 µM) | 4 µg/mL (≈ 10.4 µM) |  |  |  |  |  |  | 
CC(=O)NC[C@H]1CN(c2ccc(N3CCOCC3)c(F)c2)C(=O)O1 [LINEZOLID] |  | 1 µg/mL (≈ 2.96 µM) |  | 9.4 mg/kg | 8 µg/mL (≈ 23.7 µM) |  |  |  |  | ED50 [21]: 15.6 mg/kg; ED50 [22]: 12.9 mg/kg; ED50 [23]: 29.1 mg/kg; ED50 [24]: 21.4 mg/kg
Cn1nnc(-c2ccc(-c3ccc(N4C[C@H](COC(=O)CN)OC4=O)cc3F)cn2)n1.O=C(O)C(F)(F)F |  |  |  |  |  | 79.5% | 8.1% | 92.7% | 86.6% | solubility [19]: 28 mg/mL
Cn1nnc(-c2ccc(-c3ccc(N4C[C@H](COC(=O)CCN)OC4=O)cc3F)cn2)n1.O=C(O)C(F)(F)F |  |  |  |  |  | 96.9% | 94.9% | 99.5% | 99.6% | solubility [19]: 2.6 mg/mL
COCC(=O)NC[C@H]1CN(c2ccc(-c3ccc(-c4nnn(C)n4)nc3)c(F)c2)C(=O)O1 | 1 µg/mL (≈ 2.27 µM) | 0.5 µg/mL (≈ 1.13 µM) | 1 µg/mL (≈ 2.27 µM) | 20.5 mg/kg | 16 µg/mL (≈ 36.2 µM) |  |  |  |  | 
Cl.Cn1nnc(-c2ccc(-c3ccc(N4C[C@H](COC(=O)CN)OC4=O)cc3F)cn2)n1 |  |  |  |  |  | 85.7% | 11.6% | 93.3% | 95.1% | 
Cn1nnc(-c2ccc(-c3ccc(N4C[C@H](Cn5ccnn5)OC4=O)cc3F)cn2)n1 | 0.25 µg/mL (≈ 0.593 µM) | 0.125 µg/mL (≈ 0.297 µM) | 0.25 µg/mL (≈ 0.593 µM) | 5.74 mg/kg | 2 µg/mL (≈ 4.75 µM) |  |  |  |  | 
Cn1nnc(-c2ccc(-c3ccc(N4C[C@H](CF)OC4=O)cc3F)cn2)n1 | 1 µg/mL (≈ 2.69 µM) | 1 µg/mL (≈ 2.69 µM) | 1 µg/mL (≈ 2.69 µM) |  | 64 µg/mL (≈ 172 µM) |  |  |  |  | 
Cc1nnc(-c2ccc(-c3ccc(N4C[C@H](COc5ccon5)OC4=O)cc3F)cn2)o1 | 1 µg/mL (≈ 2.29 µM) | 0.5 µg/mL (≈ 1.14 µM) | 1 µg/mL (≈ 2.29 µM) | 6.5 mg/kg | > 16 µg/mL |  |  |  |  | 
Cn1nnc(-c2ccc(-c3ccc(N4C[C@H](COc5ccon5)OC4=O)cc3F)cn2)n1 | 0.5 µg/mL (≈ 1.14 µM) | 0.25 µg/mL (≈ 0.572 µM) | 0.5 µg/mL (≈ 1.14 µM) | > 30 mg/kg |  |  |  |  |  | 
Cl.Cn1nnc(-c2ccc(-c3ccc(N4C[C@H](COC(=O)CCN)OC4=O)cc3F)cn2)n1 |  |  |  |  |  | 99.9% | 50.5% | 94.9% | 99.9% | solubility [19]: 20.4 mg/mL
Cn1nnc(-c2ccc(-c3ccc(N4C[C@H](Cn5cncn5)OC4=O)cc3F)cn2)n1 | 2 µg/mL (≈ 4.75 µM) | 1 µg/mL (≈ 2.37 µM) | 2 µg/mL (≈ 4.75 µM) | > 30 mg/kg |  |  |  |  |  | 
C[C@H](N)C(=O)OC[C@H]1CN(c2ccc(-c3ccc(-c4nnn(C)n4)nc3)c(F)c2)C(=O)O1.Cl |  |  |  |  |  | 92.3% | 7.5% | 88.1% | 98% | solubility [19]: > 50 mg/mL
Cc1nnc(-c2ccc(-c3ccc(N4C[C@H](CO)OC4=O)cc3F)cn2)o1 | 0.5 µg/mL (≈ 1.35 µM) | 0.5 µg/mL (≈ 1.35 µM) | 0.5 µg/mL (≈ 1.35 µM) | 4.2 mg/kg | 4 µg/mL (≈ 10.8 µM) |  |  |  |  | 
CN(C)CC1CN(c2ccc(-c3ccc(-c4nnn(C)n4)nc3)c(F)c2)C(=O)O1 (single isomer, unassigned) | 8 µg/mL (≈ 20.1 µM) |  | 4 µg/mL (≈ 10.1 µM) |  |  |  |  |  |  | 
